Rpn11 block – Rpn11 (PSMD14) deubiquitinase inhibitors, primary screen, biochemical, fluorescence polarization, uHTS; 26S proteasome non-ATPase regulatory subunit 14 (Homo sapiens), O00487; human 26S proteasome, Ub4-pepOG fluorescence polarization; 20S core pre-blocked with epoxomicin; inhibition, % at 20 µM; hit rate 0.59% among 360,000;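 active means inhibition at 20 µM, scaled to each plate's controls, above about 33%, limit read from the data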
Target sequence (O00487 whole entry, looked up): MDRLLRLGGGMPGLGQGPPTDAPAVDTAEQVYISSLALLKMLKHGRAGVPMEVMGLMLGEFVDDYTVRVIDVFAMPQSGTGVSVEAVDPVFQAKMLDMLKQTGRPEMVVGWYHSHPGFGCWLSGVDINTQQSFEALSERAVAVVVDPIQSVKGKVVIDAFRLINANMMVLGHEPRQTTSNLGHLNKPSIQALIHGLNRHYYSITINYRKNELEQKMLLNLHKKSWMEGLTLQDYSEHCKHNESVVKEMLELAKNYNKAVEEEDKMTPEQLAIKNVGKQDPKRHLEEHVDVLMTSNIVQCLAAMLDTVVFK
SUMO1 PPI mod – modulators of SUMO1 protein-protein interactions, primary screen, biochemical, uHTS. hit rate 0.33% among 360,000. inhibition, % at 20 µM. AID 602429, 2012. SUMO1 binding to a labelled peptide, TR-FRET, 1 h; in the data active means inhibition above about 37%
STEP inh – STEP phosphatase inhibitors, primary screen, biochemical, fluorescence intensity, uHTS | Tyrosine-protein phosphatase non-receptor type 5 (Homo sapiens), P54829 | recombinant STEP, OMFP fluorogenic substrate | AID 588621, 2011 | inhibition, % at 20 µM | hit rate 0.25% among 360,000;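 active means inhibition at 20 µM, scaled per plate between control wells, above about 37%, limit read from the data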;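 further: 0% = DMSO with enzyme and substrate and 100% = substrate only without enzyme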
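medium = Bis-Tris buffer pH 6.0, 2.5 mM DTT, 0.005% Tween 20 | test system = STEP (striatal-enriched tyrosine phosphatase) enzyme, cell-free | measure = normalized % inhibition | compound dosing = 20 µM, 1% DMSO | also added = 25 µM OMFP | schedule = reaction 20 min, ambient temperature | measured by = fluorescence read at 480 nm ex / 540 nm em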
LMPTP block – LMPTP phosphatase inhibitors, primary screen, biochemical, fluorescence intensity, uHTS; Low molecular weight phosphotyrosine protein phosphatase (Homo sapiens), P24666; hit rate 0.22% among 360,000; recombinant LMPTP-A, OMFP fluorogenic substrate; AID 651560, 2012; inhibition, % at 20 µM;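 active means compounds that cut the enzyme signal by at least half of the control window in the single-dose screen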;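 further: plate controls were DMSO wells with enzyme plus substrate for no effect and substrate without enzyme for full effect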
Target sequence (P24666 whole entry, looked up): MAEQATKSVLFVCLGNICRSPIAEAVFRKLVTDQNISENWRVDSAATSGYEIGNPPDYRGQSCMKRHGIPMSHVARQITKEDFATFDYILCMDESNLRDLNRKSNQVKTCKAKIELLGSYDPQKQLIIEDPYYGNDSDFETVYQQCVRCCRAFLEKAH
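Assay system: LMPTP-A enzyme. Input: 0.625 nM LMPTP-A final. Probe or stimulus: 400 µM OMFP. Compound dosing: single 20 µM dose. Schedule: 50 min dark incubation at room temperature. Detection: fluorescence intensity of OMFP turnover product. Read-out: percent inhibition versus substrate-only and uninhibited controls. Benchmarks: no-enzyme low control, uninhibited high control.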
DNMT1 inh – human DNMT1 methyltransferase inhibitors, primary screen, biochemical, molecular beacon, fluorescence, HinP1I cleavage, uHTS; hit rate 0.83% among 360,000; AID 588458, 2011; inhibition (reported as % activation of signal), % at 10 µM; DNA (cytosine-5)-methyltransferase 1 (Homo sapiens), P26358; in the data active means inhibition above about 50%
Scp-1 inhibitor – Scp-1 phosphatase inhibitors, primary screen, biochemical, colorimetric, uHTS; inhibition, % at 20 µM; AID 493091, 2011; Recombinant Scp1, phosphopeptide, malachite green phosphate absorbance; hit rate 0.88% among 340,000;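 active means inhibition above about 50% at 20 µM, limit read from the data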;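 further: plate controls were DMSO wells with enzyme for no effect and wells lacking enzyme for full effect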
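Incubation: 45 min enzyme reaction at room temperature / System: truncated SCP-1 phosphatase (76-261aa) / Reagent: Phospho 17-mer peptide substrate / Buffer or medium: Acidic Tris acetate buffer with magnesium and detergent / Signal: absorbance at 630 nm / Doses: one concentration, 20 µM, with 1.0% DMSO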
Scp-1 conf – Scp-1 phosphatase inhibitors, retest, confirmation, biochemical, colorimetric, single concentration; shares compounds with Scp-1 inhibitor; hit rate 61% among 2,500; inhibition, % at 20 µM; recombinant SCP-1 catalytic domain, phosphate release, malachite green absorbance;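 further: plate controls were DMSO with enzyme for no effect and buffer wells lacking enzyme for full effect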
MG interference – colorimetric readout interference by compounds, confirmation, artefact control for Scp-1 inhibitor project, biochemical, single concentration. shares compounds with Scp-1 inhibitor. Colorimetric interference counterscreen, malachite green absorbance 630 nm. apparent inhibition (interference), % at 20 µM. 2,500 tested, under 10 active. AID 540313, 2011;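 further: compounds added after enzyme reaction finished so only phosphate colour detection is probed; plate controls were DMSO wells with completed Scp-1 reaction for no effect and substrate wells lacking enzyme for full effect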
Scp1 DSF – Scp-1 binding by thermal shift, confirmation, orthogonal assay for Scp-1 inhibitor project, biophysical, differential scanning fluorimetry. hit rate 25% among 1,500. AID 540329, 2011. thermal shift relative to vanadate control, % at 40 µM. shares compounds with Scp-1 inhibitor. Recombinant SCP1, Sypro Orange thermal shift Tm;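 active means substances whose mean melting-temperature shift, as a percentage of the reference inhibitor's shift, reaches about 5.3%, limit read from the data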;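 further: 0% = Tm of DMSO wells and 100% = Tm with sodium orthovanadate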
DNMT1 inh conf – DNMT1 methyltransferase inhibitor retest, confirmation, biochemical, molecular beacon, fluorescence, single concentration; DNMT1 molecular beacon HinP1I cleavage; shares compounds with DNMT1 inh; hit rate 8% among 2,300; inhibition, % at 10 µM;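 active means average inhibition of at least 30% in the single-concentration confirmation test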
Beacon interf – shows spectral interference in the DNMT1 beacon assay; shares compounds with DNMT1 inh; DNMT1 molecular beacon spectral interference counterscreen, fluorescence 485/520; activation (fluorescence interference), % at 10 µM; hit rate 1% among 2,300; AID 602387;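 active means activation of at least 30% at 10 µM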;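 further: DNMT1 catalytic domain with a HinP1I cleavage step and a FAM/dabcyl DNA beacon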
* = called active by the depositor; . = no result given. Shown are actives, neighbours in structure and some others; about 2.3% of the full set was active somewhere.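 How the source made its calls, unless noted: active means inhibition of at least 30% at 20 µM; inactive means the rest.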

SMILES	Rpn11 block	SUMO1 PPI mod	STEP inh	LMPTP block	DNMT1 inh	Scp-1 inhibitor	Scp-1 conf	MG interference	Scp1 DSF	DNMT1 inh conf	Beacon interf
Brc1ccc(-c2nn3c(-c4ccco4)nnc3s2)o1	-9	18	17	10	84*	52*	22	-16	.	3	4
Cc1ccc(-c2cc(C(=O)NCc3ccco3)c3ccccc3n2)o1	-9	17	8	7	92*	77*	71*	-8	5	4	2
Cc1ccc(N2CCN(CC(O)COc3ccccc3)CC2)cc1 (stereo unspecified)	-4	0	2	-2	-2	-2	.	.	.	.	.
Cc1ccc(C)c(S(=O)(=O)/N=C2\C=C(NS(=O)(=O)c3ccccc3)C(=O)c3ccccc32)c1	-9	9	-2	2	-12	-2	.	.	.	.	.
O=[N+]([O-])c1ccc(C(O)C[n+]2ccccc2)cc1 (stereo unspecified)	-3	-23	-1	-1	-10	96*	0	1	.	.	.
CC(=O)Nc1cc(=O)c2cccnc2[nH]1	-51	31	10	64*	63*	82*	61*	-5	2	16	7
CC(C)(C)NC(=S)NC(C)(C)C	1	0	2	-1	-1	-10	.	.	.	.	.
O=C(OCC(=O)c1ccccc1Cl)C1=NN(c2ccccc2)C(=O)CC1	-3	4	-1	-2	0	-15	.	.	.	.	.
CCn1nnc(NC(=O)CSc2ccc(Cl)cc2)n1	-2	4	-1	6	66*	51*	72*	-6	3	5	2
COc1ccc(CNC(=O)COC(=O)CO/N=C(\C)c2ccc3c(c2)OCO3)cc1	-2	0	-1	0	1	-6	.	.	.	.	.
O=C(CCS(=O)(=O)c1ccc(Br)cc1)N1CCCCCC1	-3	43*	3	0	100*	79*	66*	-15	-4	7	3
CC(C)(C)NC(=O)c1ccc(NC(=O)CSc2ccccc2)cc1	-8	-1	-2	-1	0	-6	.	.	.	.	.
CCOc1ccc(NC(=S)N(CCOC)C(C)c2ccco2)cc1 (stereo unspecified)	-8	7	-2	-1	-1	1	.	.	.	.	.
C[N+]1(C2CCC3CCC2C3O)CCCC1 (stereo unspecified)	-2	6	-2	-2	4	6	.	.	.	.	.
CCC(CC)c1nnc(NC(=O)COc2ccc3c(C)cc(=O)oc3c2)s1	-2	-2	-10	2	7	18	.	.	.	.	.
CC(C)(C)NS(=O)(=O)c1cc(C(=O)Nc2sccc2C#N)ccc1Cl	.	13	-1	14	-7	26	.	.	.	.	.
